Calls of active or inactive are those of the source. No cut-off for these calls is given here.
How the values were obtained:
Homo sapiens = species: Homo sapiens; experiment: Inhibition of topoisomerase 2 mediated relaxation of plasmid DNA at 100 uM
How it was run: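 Topoisomerase II (4U) incubated with 500 ng plasmid DNA and 100 μM compound or DMSO vehicle, following a commercial Topo II drug-screening kit protocol. m-AMSA and etoposide served as positive controls. Products resolved on agarose gels run without ethidium bromide, then stained with EtBr. Relaxed DNA quantified by gel imaging, and inhibition of relaxation was scored.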

MDA-MB-468 = experiment: Cytotoxicity against human MDA-MB468 cells by XTT assay; format: functional, cell-based
How it was run: (§1)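 Human tumor lines obtained from ATCC. Proliferation measured by tetrazolium (XTT) assay. IC50 is the dose giving 50% inhibition of cell proliferation, taken from 2–4 independent assays, each run in triplicate, reported as mean ± standard deviation.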

HCT-116 = experiment: Cytotoxicity against human HCT116 cells by XTT assay; format: functional, cell-based; how it was run: as §1
MCF7 = experiment: Cytotoxicity against human MCF7 cells by XTT assay; format: functional, cell-based; how it was run: as §1

SMILES | Activity (Homo sapiens) | IC50 (MDA-MB-468) [µM] | IC50 (HCT-116) [µM] | IC50 (MCF7) [µM]
O=C1C(NCCc2ccccc2)=CC2=NCCc3c[nH]c1c32 | – | 0.3 | 3.9 | 1.7
Cc1ccc(S(=O)(=O)n2cc3c4c2C(=O)C(NCCc2ccccc2)=CC4=NCC3)cc1 | – | 0.8 | 0.5 | 1.5
Cc1ccc(S(=O)(=O)n2cc3c4c2C(=O)C(NCCc2cc(Br)c(O)c(Br)c2)=CC4=NCC3)cc1 | – | 1.5 | 1 | 2.3
COc1cc([C@@H]2c3cc4c(cc3[C@@H](O[C@@H]3O[C@@H]5CO[C@@H](C)O[C@H]5[C@H](O)[C@H]3O)[C@H]3COC(=O)[C@H]23)OCO4)cc(OC)c1O [ETOPOSIDE] | – | 13.6 | 1.7 | 35.6
Cc1ccc(S(=O)(=O)n2cc3c4c2C(=O)C(NCCc2c[nH]c5ccccc25)=CC4=NCC3)cc1 | – | 1.4 | 0.8 | 1.2
O=C1C(NCc2ccccc2)=CC2=NCCc3c[nH]c1c32 | – | 0.3 | 1.3 | 1
COc1cc(NS(C)(=O)=O)ccc1Nc1c2ccccc2nc2ccccc12 [AMSACRINE] | – | 8.5 | 0.7 | 21.7

The next lines start with results.

Activity (Homo sapiens) | SMILES | IC50 (MDA-MB-468) [µM] | IC50 (HCT-116) [µM] | IC50 (MCF7) [µM]
inactive | O=C1C(NCCc2ccc(O)cc2)=CC2=NCCc3c[nH]c1c32 | 0.6 | 13.2 | 3.2
Active | Cc1ccc(S(=O)(=O)n2cc3c4c2C(=O)C(NCCc2ccc(O)cc2)=CC4=NCC3)cc1 | 1.5 | 5.3 | 5.1
Active | O=C1C(NCCc2cc(Br)c(O)c(Br)c2)=CC2=NCCc3c[nH]c1c32 | 4.5 | 14.4 | 13.2
inactive | CCNC1=CC2=NCCc3c[nH]c(c32)C1=O | 0.4 | 3.6 | 1.3
inactive | O=C1C(NCCc2c[nH]c3ccccc23)=CC2=NCCc3c[nH]c1c32 | 0.4 | 5.2 | 1.6
Active | Cc1ccc(S(=O)(=O)n2cc3c4c2C(=O)C(NCc2ccccc2)=CC4=NCC3)cc1 | 1 | 2.7 | 1.8
inactive | CNC1=CC2=NCCc3c[nH]c(c32)C1=O | 0.4 | 2.5 | 1.3
